Measured values published in publication PMC5892780 (RMD Open, 2018).
Values belong to the molecule of their own block, whether it stands above or below them.

How the values were obtained:
[1] = test system: patients with gout; details: lesinurad 400 mg vs lesinurad 200 mg plus febuxostat or febuxostat alone; cited from earlier work
[2] = Plasma and urine PK of verinurad in the presence of febuxostat; format: in vivo, human; details: for Tmax: human, plasma, oral; for fe0-24: urine, geometric mean (95% CI)
[3] = test system: humans; details: doses as low as 2.5 mg; cited from earlier work
[4] = test system: adults with gout; assay: Serum urate; format: in vivo, human
Method in brief: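 Gout patients were dosed orally once daily after a standardised breakfast, 7 days per treatment period. Serum was sampled at screening, baseline (day –1) and weekly for 4 weeks, within 30 min predose and at preset intervals up to 24 h postdose. Emax is the maximum percent change from baseline. A mixed-effects model used treatment and period as fixed effects, subject as random effect and baseline as covariate; data were pooled across cohorts.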

[5] = test system: adults with gout; assay: Urinary uric acid pharmacodynamics; format: in vivo, human
Method in brief: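 Total-catch urine was collected on day –1, then weekly for 4 weeks, in 1 h up to 2 or 10 h intervals. On collection days subjects drank 240 mL water on waking, 240 mL with the dose, ~160 mL/h for 12 h and 240 mL at 22 h. ReUR, AeUR, CLUR and FEUA were derived per time point per 24-h collection. Analysis used a mixed-effects model with baseline covariate.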

[6] = test system: adults with gout; assay: Urinary xanthine and hypoxanthine excretion; format: in vivo, human; details: febuxostat 40 mg alone; urine
Method in brief: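 Urine from gout patients on once-daily oral treatment (total catch, day –1 and weekly for 4 weeks, with a fixed water-loading schedule) was assayed for xanthine and hypoxanthine by LC/MS/MS. Assay performance was monitored with quality control samples prepared in blank matrix. These analytes served as a marker of the functional activity of the 40 mg partner-drug dose.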

[7] = Plasma PK of febuxostat alone or in the presence of verinurad; format: in vivo, human; details: for GMR AUC0-24 / GMR Cmax: GMR (90% CI)
Method in brief: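 Adults with gout took the test compounds orally once daily, about 30 min after a standardised breakfast (approximately 650 kcal, 35% fat), in 7-day treatment periods. Blood was drawn weekly for 4 weeks, within 30 min predose and at intervals up to 24 h postdose. Plasma was separated by centrifugation, extracted by protein precipitation and analysed by LC/MS/MS. Cmax and AUC0-24 were compared by mixed-effects model (treatment fixed, subject random).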

[8] = test system: adults with gout; assay: Safety assessment; format: in vivo, human; details: febuxostat 80 mg-alone group
Method in brief: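 Subjects (sUA ≥8 mg/dL, creatinine clearance ≥60 mL/min) received colchicine 0.6 mg flare prophylaxis. Once-daily oral dosing with the test compounds was given after a standardised breakfast. Safety was monitored throughout and at day 42 (±2) follow-up: AEs coded by MedDRA V.17.0, clinical laboratory tests, vital signs, ECGs and physical examinations.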

[9] = febuxostat 40 mg + verinurad 2.5 mg vs febuxostat alone
[10] = febuxostat 40 mg + verinurad 5 mg vs febuxostat alone
[11] = febuxostat 40 mg + verinurad 20 mg vs febuxostat alone
[12] = febuxostat 80 mg + verinurad 2.5 mg vs febuxostat alone
[13] = febuxostat 80 mg + verinurad 5 mg vs febuxostat alone
[14] = febuxostat 80 mg + verinurad 10 mg vs febuxostat alone
[15] = febuxostat 80 mg + verinurad 15 mg vs febuxostat alone

Structure (SMILES): O=C(O)CSc1nnc(Br)n1-c1ccc(C2CC2)c2ccccc12 [lesinurad]
Rates of renal adverse effects [1]: increased rates of renal adverse effects

Tmax ([2]; Median Tmax of verinurad, range over verinurad 2.5-20 mg with febuxostat 40 or 80 mg): 2.5 to 4 h | Tmax ([2]; Tmax, verinurad 2.5 mg + febuxostat 40 mg, median (range)): 3.5 h | Tmax ([2]; Tmax, verinurad 2.5 mg + febuxostat 80 mg, median (range)): 2.5 h | Tmax ([2]; Tmax, verinurad 5 mg + febuxostat 40 mg, median (range)): 3.5 h | Tmax ([2]; Tmax, verinurad 5 mg + febuxostat 80 mg, median (range)): 4 h | Tmax ([2]; Tmax, verinurad 10 mg + febuxostat 40 mg, median (range)): 3 h | Tmax ([2]; Tmax, verinurad 10 mg + febuxostat 80 mg, median (range)): 3 h | Tmax ([2]; Tmax, verinurad 15 mg + febuxostat 40 mg, median (range)): 3 h | Tmax ([2]; Tmax, verinurad 20 mg + febuxostat 40 mg, median (range)): 3 h | fe0-24 ([2]; verinurad 2.5 mg + febuxostat 40 mg): 0.661 (0.437 to 1.00) % | fe0-24 ([2]; verinurad 2.5 mg + febuxostat 80 mg): 0.622 (0.347 to 1.11) % | Verinurad Ae0-24 (amount excreted unchanged in urine) ([2]; verinurad 2.5 mg with febuxostat 80 mg): 15.5 µg | fe0-24 ([2]; verinurad 5 mg + febuxostat 40 mg): 0.657 (0.444 to 0.970) % | fe0-24 ([2]; verinurad 5 mg + febuxostat 80 mg): 0.640 (0.392 to 1.05) % | fe0-24 ([2]; verinurad 10 mg + febuxostat 40 mg): 0.810 (0.622 to 1.05) % | fe0-24 ([2]; verinurad 10 mg + febuxostat 80 mg): 1.03 (0.710 to 1.49) % | fe0-24 ([2]; verinurad 15 mg + febuxostat 40 mg): 0.692 (0.561 to 0.853) % | fe0-24 ([2]; verinurad 15 mg + febuxostat 80 mg): 0.816 (0.493 to 1.35) % | fe0-24 ([2]; verinurad 20 mg + febuxostat 40 mg): 0.717 (0.542 to 0.949) % | Verinurad Ae0-24 (amount excreted unchanged in urine) ([2]; verinurad 20 mg with febuxostat 40 mg): 143 µg
Structure (SMILES): CC(C)(Sc1ccncc1-c1ccc(C#N)c2ccccc12)C(=O)O [verinurad]
sUA lowering in humans [3]: significant sUA lowering

Structure (SMILES): Cc1nc(-c2ccc(OCC(C)C)c(C#N)c2)sc1C(=O)O [febuxostat]
Emax, maximum percent decrease in sUA from baseline ([4]; febuxostat 40 mg alone): 42% | Emax, maximum percent decrease in sUA from baseline ([4]; febuxostat 80 mg alone): 55% | Mean maximum urinary uric acid excretion rate (ReUR) compared with baseline ([5]; febuxostat 40 and 80 mg alone): reduced below baseline | Influence on FEUA ([5]; febuxostat 40 or 80 mg administered alone): did not influence | Influence on CLUR ([5]; febuxostat 40 or 80 mg administered alone, data not shown): did not influence | Increase in mean excretion of hypoxanthine [6]: 527% | Increase in mean excretion of xanthine [6]: 1965% | GMR AUC0-24 [7, 9]: 94.2 (88.1 to 101) % | GMR Cmax [7, 9]: 91.2 (69.3 to 120) % | GMR AUC0-24 [7, 10]: 92.4 (89.0 to 95.8) % | GMR Cmax [7, 10]: 85.6 (75.7 to 96.7) % | GMR AUC0-24 [7, 11]: 94.1 (89.4 to 99.0) % | GMR Cmax [7, 11]: 114 (92.0 to 141) % | GMR AUC0-24 [7, 12]: 98.6 (94.5 to 103) % | GMR Cmax [7, 12]: 146 (130 to 165) % | GMR AUC0-24 [7, 13]: 89.3 (82.8 to 96.3) % | GMR Cmax [7, 13]: 89.9 (68.8 to 117) % | GMR AUC0-24 [7, 14]: 94.2 (90.7 to 97.9) % | GMR Cmax [7, 14]: 101 (87.9 to 116) % | GMR AUC0-24 [7, 15]: 92.9 (84.1 to 103) % | GMR Cmax [7, 15]: 123 (88.3 to 173) % | Febuxostat exposures alone vs in combination with verinurad ([7]; febuxostat 40 or 80 mg): equivalence | TEAE of severe intensity [8]: a severe case of hypertriglyceridaemia
